Experimental data as given in ChEMBL document CHEMBL1155879, “Identification and validation of human DNA ligase inhibitors using computer-aided drug design” (J Med Chem, 2008).
Active and inactive are the calls of the source. The rule behind the calls is not given here.

Tests used:
DNA ligase 1 [1] = target: T1, DNA ligase 1 (Homo sapiens, UniProt P18858); assay: Inhibition of human recombinant DNA ligase 1 at 100 uM by fluorescence energy transfer-based DNA joining assay relative to control
Procedure, shortened: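 Fluorescence energy transfer joining of a nicked DNA substrate (10 pmol) by purified recombinant hLigI (0.25 pmol), run in duplicate with or without 100 µM candidate inhibitor.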

[2] = Partition coefficient, log P of the compound; format: physicochemical; conditions: octanol/water
[3] = Growth inhibition of human MCF10A cells at 50 uM by MTT assay relative to control; format: cell-based; conditions: MCF-10A
HCT-116 = assay: Growth inhibition of human HCT116 cells at 50 uM by MTT assay relative to control; format: functional, cell-based
DNA ligase 1 [4] = target: T1, DNA ligase 1; assay: Inhibition of human recombinant DNA ligase 1 by radioactive gel-based ligation assay
Procedure, shortened: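 A 25-mer and a 5′-[32P]-labeled 18-mer were annealed to a complementary 44-mer to give a centrally nicked duplex. Labeled substrate (0.5 pmol) and hLigI (0.02 pmol) in ligation buffer were incubated with varying inhibitor concentrations for 30 min at 25 °C. Products were resolved on gels, and IC50 was derived from the concentration-dependence.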

DNA = assay: Inhibition of ethidium bromide binding to DNA at 100 uM
DNA ligase 1 [5] = target: T1, DNA ligase 1; assay: Inhibition of human recombinant DNA ligase 1 in presence of 0.1% Triton X-100 by fluorescence energy transfer-based DNA joining assay relative to control
DNA ligase 1 [6] = target: T1, DNA ligase 1; assay: Inhibition of human recombinant DNA ligase 1 using nicked DNA substrate by kinetic assay
Procedure, shortened: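 Initial ligation rates were measured with hLigI (0.05 pmol) and fluorescent nicked DNA substrate (0.5–100 pmol) at various inhibitor concentrations. Ki came from Lineweaver–Burk double-reciprocal plots and curve fitting.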

T1 sequence (P18858 whole entry): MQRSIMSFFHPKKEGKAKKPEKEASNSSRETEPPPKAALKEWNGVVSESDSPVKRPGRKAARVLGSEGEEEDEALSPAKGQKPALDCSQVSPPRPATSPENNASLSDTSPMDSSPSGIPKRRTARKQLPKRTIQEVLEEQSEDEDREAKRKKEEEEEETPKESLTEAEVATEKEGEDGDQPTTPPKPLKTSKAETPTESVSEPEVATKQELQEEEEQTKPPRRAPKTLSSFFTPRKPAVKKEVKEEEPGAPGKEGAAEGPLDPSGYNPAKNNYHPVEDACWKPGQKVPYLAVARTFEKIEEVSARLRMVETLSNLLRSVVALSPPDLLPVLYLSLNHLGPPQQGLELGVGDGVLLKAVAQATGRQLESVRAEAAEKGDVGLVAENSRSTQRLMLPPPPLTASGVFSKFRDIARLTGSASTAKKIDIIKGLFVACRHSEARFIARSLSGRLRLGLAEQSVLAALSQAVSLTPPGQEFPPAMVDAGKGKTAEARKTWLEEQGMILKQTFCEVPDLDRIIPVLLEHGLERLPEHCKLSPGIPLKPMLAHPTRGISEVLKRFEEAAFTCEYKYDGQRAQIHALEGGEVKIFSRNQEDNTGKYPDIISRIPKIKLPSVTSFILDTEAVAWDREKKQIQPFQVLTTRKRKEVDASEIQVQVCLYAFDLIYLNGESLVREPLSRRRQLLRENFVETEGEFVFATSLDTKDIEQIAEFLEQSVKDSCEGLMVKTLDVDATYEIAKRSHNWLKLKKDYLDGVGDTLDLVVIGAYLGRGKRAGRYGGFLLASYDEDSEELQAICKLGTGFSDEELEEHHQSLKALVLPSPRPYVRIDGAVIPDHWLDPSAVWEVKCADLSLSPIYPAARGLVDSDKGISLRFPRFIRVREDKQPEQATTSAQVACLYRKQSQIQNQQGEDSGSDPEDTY

SMILES | inhibition (DNA ligase 1 [1]) [%] | logP [2] | growth inhibition [3] [%] | growth inhibition (HCT-116) [%] | IC50 (DNA ligase 1 [4]) [µM] | Activity (DNA) | inhibition (DNA ligase 1 [5]; concentration not given here) [%] | Activity (DNA ligase 1 [5]) | Ki (DNA ligase 1 [6]) [µM]
Cc1c(Br)cc(NCC(=O)N/N=C\c2cc([N+](=O)[O-])ccc2O)cc1Br | 78.3 | 4.91 | 70 | 70 | 8 | inactive |  |  | 
COc1ccc(-c2cnc3c(O)nc(O)nc3n2)cc1 | 52.5 | 1.78 | 70 | 40 | 25 |  | 39 |  | 
NS(=O)(=O)c1ccc(CCNC(=O)CCS(=O)(=O)c2ccc(Br)cc2)cc1 | 53.4 | 1.42 |  |  | 8 |  |  | Active | 
O=C(c1ccc(O)cc1)c1ccccc1O | 50.7 | 3.04 |  |  | 25 |  |  | Active | 
CSc1ccc(C(=O)O)s1 | 60.5 | 1.92 |  |  | 10 |  |  | Active | 
Cc1oc(C(=O)O)cc1CSCc1cc(C(=O)O)c(C)o1 | 91 | 1.87 |  |  | 0.6 |  |  | Active | 
O=C(O)CSc1cc(Cl)c2nonc2c1[N+](=O)[O-] | 60.6 | 2.15 | 40 |  | 13 |  |  | Active | 
O=c1[nH]ncc(N/N=C\c2ccc(O)c([N+](=O)[O-])c2)c1Cl | 59.8 | 4.84 | 70 | 40 | 12 | inactive |  |  | 
O=C1Nc2c(C(=O)O)cccc2C1=O | 59.3 | 0.24 |  |  | 4 |  |  | Active | 4
